Measured values taken from ChEMBL document CHEMBL4270548, “Discovery of a potent glucokinase activator with a favorable liver and pancreas distribution pattern for the treatment of type 2 diabetes mellitus” (Eur J Med Chem, 2018).
Calls of active or inactive are those of the source. No cut-off for these calls is given here.

Legend:
[1] = AUC (0 to 1.5 hrs) in C57BL/6J mouse liver at 5 mg/kg, po administered as single dose by LC/MS/MS analysis; type: ADME, organism-based; parameters: dose 5 mg/kg, time < 1.5 hr, route oral; settings: in vivo
[2] = Ratio of AUC (0 to 1.5 hrs) in C57BL/6J mouse liver to pancreas at 5 mg/kg, po administered as single dose by LC/MS/MS analysis; type: ADME, organism-based; settings: in vivo
[3] = AUC (0 to 1.5 hrs) in C57BL/6J mouse plasma at 5 mg/kg, po administered as single dose by LC/MS/MS analysis; type: ADME, organism-based; parameters: time < 1.5 hr, dose 5 mg/kg, route oral
[4] = Ratio of AUC (0 to 1.5 hrs) in C57BL/6J mouse pancreas to plasma at 5 mg/kg, po administered as single dose by LC/MS/MS analysis; type: ADME, organism-based; settings: pancreas and plasma, read-out: Ratio AUC
[5] = Ratio of AUC (0 to 1.5 hrs) in C57BL/6J mouse liver to plasma in C57BL/6J mouse at 5 mg/kg, po administered as single dose by LC/MS/MS analysis; type: ADME, organism-based; settings: liver and plasma, read-out: Ratio AUC
[6] = Ratio of AUC (0 to 1.5 hrs) in C57BL/6J mouse pancreas to plasma at 30 mg/kg, po administered as single dose by LC/MS/MS analysis; type: ADME, organism-based; settings: pancreas and plasma, read-out: Ratio AUC
[7] = Ratio of AUC (0 to 1.5 hrs) in C57BL/6J mouse liver to pancreas at 30 mg/kg, po administered as single dose by LC/MS/MS analysis; type: ADME, organism-based; settings: in vivo
Mus musculus [8] = test: Antidiabetic activity in C57BL/6J mouse assessed as increase in insulin secretion at 30 mg/kg, po measured up to 60 mins by ELISA; type: functional, organism-based
In short: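 Male C57BL/6J mice (8 weeks) fasted 2 h, then dosed orally at time 0 (n = 8/group). Tail vein insulin measured at 0, 30 and 60 min by ultra-sensitive mouse insulin ELISA. Mean ± SEM, Dunnett's test.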

[9] = AUC (0 to 1.5 hrs) in C57BL/6J mouse pancreas at 30 mg/kg, po administered as single dose by LC/MS/MS analysis; type: ADME, organism-based; parameters: time < 1.5 hr, dose 30 mg/kg, route oral; settings: in vivo
[10] = Ratio of AUC (0 to 1.5 hrs) in C57BL/6J mouse liver to plasma at 30 mg/kg, po administered as single dose by LC/MS/MS analysis; type: ADME, organism-based; settings: liver and plasma, read-out: Ratio AUC
Mus musculus [11] = test: Antidiabetic activity in po dosed C57BL/6J mouse assessed as reduction in blood glucose level administered for 15 to 30 mins prior to glucose challenge measured up to 120 mins post dose by OGTT; type: functional, organism-based
In short: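 Fasted male C57BL/6J or ob/ob mice (8 weeks, n = 8/group) dosed orally in 0.5% methylcellulose 15 or 30 min before a 2 g/kg oral glucose load. Tail vein glucose measured by glucometer at −15 or −30, 0, 20, 40, 60, 90 and 120 min. Incremental glucose AUC0-120 min compared with vehicle. Mean ± SEM, Dunnett's test.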

[12] = Ratio of AUC (0 to 1.5 hrs) in C57BL/6J mouse pancreas to plasma at 10 mg/kg, po administered as single dose by LC/MS/MS analysis; type: ADME, organism-based; settings: pancreas and plasma, read-out: Ratio AUC
[13] = AUC (0 to 1.5 hrs) in C57BL/6J mouse liver at 30 mg/kg, po administered as single dose by LC/MS/MS analysis; type: ADME, organism-based; parameters: dose 30 mg/kg, time < 1.5 hr, route oral; settings: in vivo
[14] = AUC (0 to 1.5 hrs) in C57BL/6J mouse liver at 10 mg/kg, po administered as single dose by LC/MS/MS analysis; type: ADME, organism-based; parameters: time < 1.5 hr, dose 10 mg/kg, route oral; settings: in vivo
[15] = AUC (0 to 1.5 hrs) in C57BL/6J mouse pancreas at 10 mg/kg, po administered as single dose by LC/MS/MS analysis; type: ADME, organism-based; parameters: dose 10 mg/kg, time < 1.5 hr, route oral; settings: in vivo
[16] = Ratio of AUC (0 to 1.5 hrs) in C57BL/6J mouse liver to pancreas at 10 mg/kg, po administered as single dose by LC/MS/MS analysis; type: ADME, organism-based; settings: in vivo
[17] = AUC (0 to 1.5 hrs) in C57BL/6J mouse plasma at 10 mg/kg, po administered as single dose by LC/MS/MS analysis; type: ADME, organism-based; parameters: time < 1.5 hr, dose 10 mg/kg, route oral
[18] = Ratio of AUC (0 to 1.5 hrs) in C57BL/6J mouse liver to plasma at 10 mg/kg, po administered as single dose by LC/MS/MS analysis; type: ADME, organism-based; settings: liver and plasma, read-out: Ratio AUC
[19] = AUC (0 to 1.5 hrs) in C57BL/6J mouse plasma at 30 mg/kg, po administered as single dose by LC/MS/MS analysis; type: ADME, organism-based; parameters: dose 30 mg/kg, time < 1.5 hr, route oral
[20] = AUC (0 to 1.5 hrs) in C57BL/6J mouse pancreas at 5 mg/kg, po administered as single dose by LC/MS/MS analysis; type: ADME, organism-based; parameters: dose 5 mg/kg, time < 1.5 hr, route oral; settings: in vivo
Mus musculus [21] = test: Toxicity in C57BL/6J mouse assessed as hypoglycemia at 30 mg/kg, po measured up to 300 mins by glucometric method; type: organism-based; settings: in vivo, 5 h

Which AUC [1] does the source give for `CS(=O)(=O)c1ccc([C@@H](C[C@H]2CCC(=O)C2)C(=O)Nc2cnccn2)cc1Cl` [PIRAGLIATIN] here?
The AUC was 1470 ng·h/g.

What about the “Ratio AUC” value [2] of the same compound?
The value was 2.9.

What about the AUC(0-t) at 1.5 h [3] of the same compound?
Its AUC(0-t) at 1.5 h is 351 ng·h/mL.

What about the Kp [4] of the same compound?
Its Kp is 1.4.

What about the Kp [5] of the same compound?
Its Kp is 4.2.

And the Kp [6]?
Its Kp is 2.2.

And the “Ratio AUC” value [7]?
The value was 3.1.

What about the Activity (Mus musculus [8]) of the same compound?
The Activity was “Active”.

And the AUC [9]?
Its AUC is 5030 ng·h/g.

What about the Kp [10] of the same compound?
The Kp was 6.8.

And the Activity (Mus musculus [11])?
Its Activity is “Dose-dependent effect”.

What about the Kp [12] of the same compound?
Its Kp is 1.8.

And the AUC [13]?
Its AUC is 15700 ng·h/g.

What about the AUC [14] of the same compound?
The AUC was 3230 ng·h/g.

And the AUC [15]?
Its AUC is 1020 ng·h/g.

What about the “Ratio AUC” value [16] of the same compound?
Its value is 3.2.

And the AUC(0-t) at 1.5 h [17]?
Its AUC(0-t) at 1.5 h is 574 ng·h/mL.

And the Kp [18]?
Its Kp is 5.6.

What about the AUC(0-t) at 1.5 h [19] of the same compound?
Its AUC(0-t) at 1.5 h is 2330 ng·h/mL.

And the AUC [20]?
Its AUC is 505 ng·h/g.

What about the Activity (Mus musculus [21]) of the same compound?
The Activity was “Toxic”.
